Assay results reported in ChEMBL document CHEMBL4354828, “Discovery of Taniborbactam (VNRX-5133): A Broad-Spectrum Serine- and Metallo-β-lactamase Inhibitor for Carbapenem-Resistant Bacterial Infections” (J Med Chem, 2020).
Converted amounts (≈) assume the structure as drawn.

Columns and labels:
Escherichia coli [1] = experiment: Inhibition of NDM in Escherichia coli CDC-0452 assessed as meropenem antibacterial activity at 4 ug/ml after 16 to 20 hrs by CLSI-based microbroth dilution method (reference value: […] ug/ml)
Klebsiella pneumoniae [2] = experiment: Inhibition of VIM-27/CTX-M-15/SHV-11/OXA-1 in Klebsiella pneumoniae CDC-0040 assessed as piperacillin antibacterial activity at 16 ug/ml after 16 to 20 hrs by CLSI-based microbroth dilution method
Klebsiella pneumoniae [3] = experiment: Inhibition of VIM-4 in Klebsiella pneumoniae assessed as meropenem antibacterial activity at 4 ug/ml after 16 to 20 hrs by CLSI-based microbroth dilution method (Rvb >= […] ug/ml)
Klebsiella pneumoniae [4] = experiment: Inhibition of VIM-27/CTX-M-15/SHV-11/OXA-1 in Klebsiella pneumoniae CDC-0040 assessed as meropenem antibacterial activity at 4 ug/ml after 16 to 20 hrs by CLSI-based microbroth dilution method
[5] = system: Klebsiella pneumoniae ATCC BAA-1705; experiment: Inhibition of KPC-2 in Klebsiella pneumoniae ATCC BAA 1705 assessed as piperacillin antibacterial activity at 16 ug/ml after 16 to 20 hrs by CLSI-based microbroth dilution method (Rvb > […] ug/ml)
Pseudomonas aeruginosa [6] = experiment: Inhibition of KPC-2/PDC-42 in Pseudomonas aeruginosa CDC-0356 assessed as piperacillin antibacterial activity at 16 ug/ml after 16 to 20 hrs by CLSI-based microbroth dilution method (Rvb > […] ug/ml)
Klebsiella pneumoniae [7] = experiment: Inhibition of OXA-48 in Klebsiella pneumoniae assessed as meropenem antibacterial activity at 4 ug/ml after 16 to 20 hrs by CLSI-based microbroth dilution method (Rvb >= […] ug/ml)
Pseudomonas aeruginosa [8] = experiment: Inhibition of VIM in Pseudomonas aeruginosa CDC-0457 assessed as piperacillin antibacterial activity at 16 ug/ml after 16 to 20 hrs by CLSI-based microbroth dilution method
Escherichia coli [9] = experiment: Inhibition of NDM in Escherichia coli CDC-0452 assessed as piperacillin antibacterial activity at 16 ug/ml after 16 to 20 hrs by CLSI-based microbroth dilution method (Rvb > […] ug/ml)
Klebsiella pneumoniae [10] = experiment: Inhibition of OXA-232/OXA-9/TEM-1A/CTX-M-15/OXA-1 in Klebsiella pneumoniae CDC-0066 assessed as piperacillin antibacterial activity at 16 ug/ml after 16 to 20 hrs by CLSI-based microbroth dilution method (Rvb > […] ug/ml)
Klebsiella pneumoniae [11] = experiment: Inhibition of KPC-2/SHV12/TEM-1 in Klebsiella pneumoniae CDC-0361 assessed as piperacillin antibacterial activity at 16 ug/ml after 16 to 20 hrs by CLSI-based microbroth dilution method (Rvb > […] ug/ml)
Klebsiella pneumoniae [12] = experiment: Inhibition of KPC-2/SHV12/TEM-1 in Klebsiella pneumoniae CDC-0361 assessed as cefepime antibacterial activity at 8 ug/ml after 16 to 20 hrs by CLSI-based microbroth dilution method (reference value: […] ug/ml)
Escherichia coli [13] = experiment: Inhibition of NDM-1/CMY-6/OXA-1 in Escherichia coli CDC-0055 assessed as piperacillin antibacterial activity at 16 ug/ml after 16 to 20 hrs by CLSI-based microbroth dilution method
How it was run: (§1)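 MDR β-lactamase-producing Gram-negative clinical isolates. […] MIC was reported as the inhibitor concentration that restores the partner's antibacterial activity.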

[14] = Inhibition of bacterial KPC-2 using imipenem as substrate preincubated for 15 mins followed by susbtrate addition and measured after 10 mins by spectrophotometric method; set-up: species or system Bacteria
Klebsiella pneumoniae [15] = experiment: Inhibition of OXA-232/OXA-9/TEM-1A/CTX-M-15/OXA-1 in Klebsiella pneumoniae CDC-0066 assessed as meropenem antibacterial activity at 4 ug/ml after 16 to 20 hrs by CLSI-based microbroth dilution method (reference value: […] ug/ml)
Pseudomonas aeruginosa [16] = experiment: Inhibition of KPC-2/PDC-42 in Pseudomonas aeruginosa CDC-0356 assessed as cefepime antibacterial activity at 8 ug/ml after 16 to 20 hrs by CLSI-based microbroth dilution method (Rvb > […] ug/ml)
[17] = Inhibition of bacterial VIM-2 using nitrocefin as substrate preincubated for 15 mins followed by susbtrate addition and measured after 10 mins by spectrophotometric method; set-up: species or system Bacteria
How it was run: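 Purified β-lactamase inhibition. IC50 values are the average of duplicates unless otherwise indicated.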

Klebsiella pneumoniae [18] = experiment: Inhibition of OXA-232/OXA-9/TEM-1A/CTX-M-15/OXA-1 in Klebsiella pneumoniae CDC-0066 assessed as cefepime antibacterial activity at 8 ug/ml after 16 to 20 hrs by CLSI-based microbroth dilution method (Rvb > […] ug/ml)
[19] = Inhibition of bacterial AmpC using nitrocefin as substrate preincubated for 15 mins followed by susbtrate addition and measured after 10 mins by spectrophotometric method; set-up: species or system Bacteria
Klebsiella pneumoniae [20] = experiment: Inhibition of KPC-2/SHV12/TEM-1 in Klebsiella pneumoniae CDC-0361 assessed as meropenem antibacterial activity at 4 ug/ml after 16 to 20 hrs by CLSI-based microbroth dilution method (reference value: […] ug/ml)
[21] = target: Beta-lactamase VIM-2 (Pseudomonas aeruginosa) (UniProt Q9K2N0); experiment: Inhibition of VIM-2 in Pseudomonas aeruginosa assessed as meropenem antibacterial activity at 4 ug/ml after 16 to 20 hrs by CLSI-based microbroth dilution method (Rvb >= […] ug/ml)
[22] = system: Klebsiella pneumoniae ATCC BAA-1705; experiment: Inhibition of KPC-2 in Klebsiella pneumoniae ATCC BAA 1705 assessed as cefepime antibacterial activity at 8 ug/ml after 16 to 20 hrs by CLSI-based microbroth dilution method; how it was run: as §1
Pseudomonas aeruginosa [23] = experiment: Inhibition of VIM in Pseudomonas aeruginosa CDC-0457 assessed as cefepime antibacterial activity at 8 ug/ml after 16 to 20 hrs by CLSI-based microbroth dilution method
[24] = Inhibition of bacterial OXA-48 using nitrocefin as substrate preincubated for 15 mins followed by susbtrate addition and measured after 10 mins by spectrophotometric method; set-up: species or system Bacteria
Escherichia coli [25] = experiment: Inhibition of NDM in Escherichia coli CDC-0452 assessed as cefepime antibacterial activity after 16 to 20 hrs by CLSI-based microbroth dilution method (reference value: […] ug/ml)
Klebsiella pneumoniae [26] = experiment: Inhibition of VIM-27/CTX-M-15/SHV-11/OXA-1 in Klebsiella pneumoniae CDC-0040 assessed as cefepime antibacterial activity at 8 ug/ml after 16 to 20 hrs by CLSI-based microbroth dilution method
[27] = system: Klebsiella pneumoniae ATCC BAA-1705; experiment: Inhibition of KPC-2 in Klebsiella pneumoniae ATCC BAA 1705 assessed as meropenem antibacterial activity at 4 ug/ml after 16 to 20 hrs by CLSI-based microbroth dilution method (reference value: […] ug/ml)
Escherichia coli [28] = experiment: Inhibition of NDM-1/CMY-6/OXA-1 in Escherichia coli CDC-0055 assessed as meropenem antibacterial activity at 4 ug/ml after 16 to 20 hrs by CLSI-based microbroth dilution method (reference value: […] ug/ml)
Escherichia coli [29] = experiment: Inhibition of NDM-1/CMY-6/OXA-1 in Escherichia coli CDC-0055 assessed as cefepime antibacterial activity at 8 ug/ml after 16 to 20 hrs by CLSI-based microbroth dilution method; how it was run: as §1
Pseudomonas aeruginosa [30] = experiment: Inhibition of KPC-2/PDC-42 in Pseudomonas aeruginosa CDC-0356 assessed as meropenem antibacterial activity at 4 ug/ml after 16 to 20 hrs by CLSI-based microbroth dilution method (reference value: […] ug/ml)
Pseudomonas aeruginosa [31] = experiment: Inhibition of VIM in Pseudomonas aeruginosa CDC-0457 assessed as meropenem antibacterial activity at 4 ug/ml after 16 to 20 hrs by CLSI-based microbroth dilution method
Klebsiella pneumoniae [32] = experiment: Inhibition of KPC-2 in Klebsiella pneumoniae assessed as meropenem antibacterial activity at 4 ug/ml after 16 to 20 hrs by CLSI-based microbroth dilution method (Rvb >= […] ug/ml)
[33] = Inhibition of bacterial CMY-2 using nitrocefin as substrate preincubated for 15 mins followed by susbtrate addition and measured after 10 mins by spectrophotometric method; set-up: species or system Bacteria
[34] = Inhibition of bacterial IMP-1 using nitrocefin as substrate preincubated for 15 mins followed by susbtrate addition and measured after 10 mins by spectrophotometric method; set-up: species or system Bacteria
[35] = Inhibition of bacterial SHV-5 using cefotaxime as substrate preincubated for 15 mins followed by susbtrate addition and measured after 10 mins by spectrophotometric method; set-up: species or system Bacteria
[36] = Inhibition of bacterial OXA-1 using nitrocefin as substrate preincubated for 15 mins followed by susbtrate addition and measured after 10 mins by spectrophotometric method; set-up: species or system Bacteria
[37] = Inhibition of bacterial NDM-1 using cefepime as substrate preincubated for 15 mins followed by susbtrate addition and measured after 10 mins by spectrophotometric method; set-up: species or system Bacteria
[38] = Inhibition of bacterial CTX-M-15 using cefotaxime as substrate preincubated for 15 mins followed by susbtrate addition and measured after 10 mins by spectrophotometric method; set-up: species or system Bacteria

Structure (SMILES): N[C@H]1CC[C@H](CC(=O)N[C@H]2Cc3cccc(C(=O)O)c3OB2O)CC1
- MIC (Escherichia coli [1]): 8 µg/mL (≈ 23.1 µM)
- MIC (Klebsiella pneumoniae [2]): > 16 µg/mL
- MIC (Klebsiella pneumoniae [3]): 2 µg/mL (≈ 5.78 µM)
- MIC (Klebsiella pneumoniae [4]): > 16 µg/mL
- MIC [5]: 4 µg/mL (≈ 11.6 µM)
- MIC (Pseudomonas aeruginosa [6]): 4 µg/mL (≈ 11.6 µM)
- MIC (Klebsiella pneumoniae [7]): 2 µg/mL (≈ 5.78 µM)
- MIC (Pseudomonas aeruginosa [8]): > 16 µg/mL
- MIC (Escherichia coli [9]): > 16 µg/mL
- MIC (Klebsiella pneumoniae [10]): > 16 µg/mL
- MIC (Klebsiella pneumoniae [11]): 2 µg/mL (≈ 5.78 µM)
- MIC (Klebsiella pneumoniae [12]): 0.015 µg/mL (≈ 0.0433 µM)
- MIC (Escherichia coli [13]): > 16 µg/mL
- IC50 [14]: 30 nM
- MIC (Klebsiella pneumoniae [15]): 8 µg/mL (≈ 23.1 µM)
- MIC (Pseudomonas aeruginosa [16]): 4 µg/mL (≈ 11.6 µM)
- IC50 [17]: 150 nM
- MIC (Klebsiella pneumoniae [18]): 4 µg/mL (≈ 11.6 µM)
- IC50 [19]: 30 nM
- MIC (Klebsiella pneumoniae [20]): 0.015 µg/mL (≈ 0.0433 µM)
- MIC [21]: 2 µg/mL (≈ 5.78 µM)
- MIC [22]: 0.125 µg/mL (≈ 0.361 µM)
- MIC (Pseudomonas aeruginosa [23]): 2 µg/mL (≈ 5.78 µM)
- IC50 [24]: 2240 nM
- MIC (Escherichia coli [25]): 4 µg/mL (≈ 11.6 µM)
- MIC (Klebsiella pneumoniae [26]): > 16 µg/mL
- MIC [27]: 0.015 µg/mL (≈ 0.0433 µM)
- MIC (Escherichia coli [28]): 8 µg/mL (≈ 23.1 µM)
- MIC (Escherichia coli [29]): > 16 µg/mL
- MIC (Pseudomonas aeruginosa [30]): 4 µg/mL (≈ 11.6 µM)
- MIC (Pseudomonas aeruginosa [31]): > 16 µg/mL
- MIC (Klebsiella pneumoniae [32]): 2 µg/mL (≈ 5.78 µM)

Structure (SMILES): O=C(O)C[C@@H]1CC[C@H](NC(=O)Cc2cccs2)B(O)O1 [VABORBACTAM]
- MIC (Escherichia coli [1]): > 16 µg/mL
- MIC (Klebsiella pneumoniae [2]): > 16 µg/mL
- MIC (Klebsiella pneumoniae [4]): > 16 µg/mL
- MIC [5]: > 16 µg/mL
- MIC (Pseudomonas aeruginosa [6]): > 16 µg/mL
- IC50 [33]: 220 nM
- MIC (Pseudomonas aeruginosa [8]): > 16 µg/mL
- MIC (Escherichia coli [9]): > 16 µg/mL
- MIC (Klebsiella pneumoniae [10]): > 16 µg/mL
- IC50 [34]: > 100000 nM
- MIC (Klebsiella pneumoniae [11]): > 16 µg/mL
- MIC (Klebsiella pneumoniae [12]): > 16 µg/mL
- MIC (Escherichia coli [13]): > 16 µg/mL
- IC50 [14]: 100 nM
- MIC (Klebsiella pneumoniae [15]): > 16 µg/mL
- MIC (Pseudomonas aeruginosa [16]): > 16 µg/mL
- IC50 [17]: > 100000 nM
- MIC (Klebsiella pneumoniae [18]): > 16 µg/mL
- IC50 [19]: 90 nM
- MIC (Klebsiella pneumoniae [20]): 0.06 µg/mL (≈ 0.202 µM)
- IC50 [35]: 440 nM
- MIC (Pseudomonas aeruginosa [23]): > 16 µg/mL
- IC50 [36]: 7900 nM
- IC50 [24]: 38800 nM
- MIC (Escherichia coli [25]): > 16 µg/mL
- MIC (Klebsiella pneumoniae [26]): > 16 µg/mL
- MIC [27]: 0.03 µg/mL (≈ 0.101 µM)
- MIC (Escherichia coli [28]): > 16 µg/mL
- MIC (Escherichia coli [29]): > 16 µg/mL
- MIC (Pseudomonas aeruginosa [30]): 8 µg/mL (≈ 26.9 µM)
- MIC (Pseudomonas aeruginosa [31]): > 16 µg/mL
- IC50 [37]: > 100000 nM
- IC50 [38]: 420 nM
